One data set has as its system BMDMs. Description: Flow cytometry of M2 markers in BMDMs incubated with IL-4 and UPNs. Format: cell-based, mouse. To be noted: for effect of inhibitor on UPN-induced CD206 expression: flow cytometry, IL-4 and UPN induced macrophages. In short, it runs like this:
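Bone marrow cells from C57BL/6J mice were red-cell-lysed and grown as BMDMs at 37 °C and 5% CO2 in M-CSF medium (40 ng/ml). Medium was replenished on days 2 and 3 and renewed on day 5. Groups were untreated, IL-4, test nanofibers, and IL-4 plus test nanofibers. STAT6-IN-1 (p-STAT6 inhibitor) was applied with IL-4 plus nanofibers. CD163 and CD206 were quantified by flow cytometry; mean ± SD, n = 3.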
Background: A flow cytometer gives signals particle by particle.

For data set [1], the system named is macrophages. As to the kind of experiment: TEM of macrophage mitochondria. In kind it is cell-based, mouse. As to conditions: Ctrl group nearly 20%, Fig. 2J. Put shortly: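 Macrophages derived from mouse bone marrow in M-CSF medium (40 ng/ml), refreshed on days 2, 3 and 5, then induced with peptide or nanofibers. Imaged by transmission electron microscopy. Expanded mitochondria scored as a fraction of total mitochondria. Mean ± SD, n = 3.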

In the next data set the test system is bone defects in mice. As to the kind of experiment: Gene transcript sequencing of bone defects in mice treated with UPs. In kind it is in vivo, mouse. As to conditions: mice treated with UPs for 14 days (tail vein injection); Fig. 3A.
Data set [2] concerns macrophages. As to the kind of experiment: Microscopic observation of macrophage state with UP and UPN. In kind it is cell-based, mouse. To be noted: 800 μg/ml, 0, 48 and 72 h; Figure S7 A-C. In short, it runs like this:
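Peptide and nanofiber preparations pre-incubated 6 h. Cells then cultured with them for 0, 48 and 72 h. Cell activity state checked by light microscopy alongside a CCK-8 proliferation read (100 μl per 2 ml medium, 2 h, absorbance 450 nm).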

For the next data set, the system named is p-STAT6. As to the kind of experiment: p-STAT6 immunofluorescence in M2-type macrophages. In kind it is cell-based, mouse. To be noted: 24 h; semiquantitative; Ctrl group 1.7%; Fig. 4E.
The next data set relates to BMSCs. As to the kind of experiment: Transwell migration of BMSCs in coculture. In kind it is cell-based, mouse. Put shortly: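 BMSCs were obtained from 4-week-old SPF C57BL/6J mouse bone marrow, red-cell-lysed at 4 °C for 10 min, and cultured at 37 °C and 5% CO2. They were then cocultured with macrophages given no treatment, IL-4, or IL-4 plus test nanofibers. BMSC migration was assessed at 0, 24 and 48 h and expressed as percentage of migrating cells; mean ± SD, n = 3.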

On to `C/C(=C\C(=O)N[C@H](C(=O)N1CCC[C@H]1C(=O)N(c1ccccc1)c1ccc(I)cc1)C(C)(C)C)c1ccc(OP(=O)(O)O)cc1` [STAT6-IN-1], for which the “effect of inhibitor on UPN-induced CD206 expression” value in the data set with BMDMs is “inhibited UPN-induced expression of the M2-type macrophage marker CD206”.
Still for that read-out and setting: for `O=C(Nc1ccccc1)c1cc([N+](=O)[O-])ccc1Cl` [GW9662] the value was “inhibited UPN-induced expression of the M2 type macrophage marker CD206”.
As to Ser-Glu-Ser-Ser-Glu [UP], the “percentage of swollen mitochondria” value in the data set with macrophages [1] is 38%. Moreover, the “expression of Arg1 and CD163 in bone defects” value in the data set with bone defects in mice is “marked increase in the expression of Arg1 and CD163”. In addition, the “active status of macrophages under the microscope” value in the data set with macrophages [2] was “not significantly toxic”.
As to “IL-4: interleukin-4, used to induce M2-type macrophages”, in the data set with BMDMs (BMDMs, flow cytometry quantification, n = 3, Ctrl nearly 17.2%, Fig. 3L), the “expression of CD163” value is on record as 50.3%. In the data set on BMDMs (BMDMs, flow cytometry quantification, n = 3, Ctrl nearly 18.1%, Fig. 3M), the “expression of CD206” value is 40.9%. For the same compound, in the data set with p-STAT6, the p-STAT6 fluorescence intensity was found to be 7.8%. Moreover, the “percentage of migrating cells at 24 h” value with BMSCs (24 h, control group nearly 2%, Fig. 5I) stood at 7.2%. Besides, the “number of migrating cells at 48 h” value in the data set with BMSCs (48 h, control group 4.8%, Fig. 5J) was 13.7%.

(Values after PMC10450354 (Bioactive Materials, 2023).)
